Source: PubChem BioAssay (several laboratories)
A selection: hits, their analogues and other compounds. The true share with any hit is near 5.1%.
STAT1 activator = STAT1 signaling activators, primary screen, cell-based, HTS, luciferase reporter; NIH 3T3 STAT1-luciferase reporter, IFN-gamma, luminescence; 100% = IFN-gamma alone, no compound; activation (% of control), % at 5.5 µM; actives 2.6% (n = 200,000); AID 932, 2007;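 active = activation above the screen-wide mean activation plus 3 SD, cut at about 130% in these data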
STAT3 activator = IL-6 driven STAT3 reporter potentiators, primary screen, U3A cells, luciferase, luminescence, MLSCN library; actives 0.91% (n = 190,000); IL-6 STAT3-luciferase reporter; 100% = signal with IL-6 EC80 alone; activation (% of control), % at 5.6 µM;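 active = activation above the screen-wide mean of compound activation plus 3 SD, cut at about 130% in these data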
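Test system: Human STAT1-deficient U3A cells with stable STAT3-luciferase reporter | Also added: Interleukin-6, 33 ng/mL | Timing: Compound pre-incubation 1 h before IL-6, then 6 h stimulation at 37 °C | Technique: Luciferase reporter luminescence | Read-out: Percent of IL-6-only median luminescence | Benchmarks: IL-6-only wells as 100% reference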
APP 5'UTR act = activators of APP 5'UTR luciferase reporter, primary screen, SH-SY5Y cells | SH-SY5Y APP 5'UTR luciferase reporter, luminescence; zero percent = DMSO vehicle wells | activation, % at 2 µM | actives 1% (n = 190,000) | AID 1276, 2008;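 active = activation above a set limit, based on mean plus 3 SD of controls, cut at about 140% in these data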
STAT3 inh = IL-6 driven STAT3 reporter inhibitors, primary screen, U3A cells, luciferase, luminescence, MLSCN library; IL-6 STAT3-luciferase reporter; host cell line lacks STAT1; inhibition, % at 5.5 µM; actives 0.89% (n = 190,000); AID 862, 2007;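 active = inhibition above the mean inhibition across all screened compounds plus 3 SD, cut at about 44% in these data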
STAT1 inh = STAT1 signaling inhibitors, primary screen, cell-based, HTS, luciferase reporter; inhibition, % at 5.5 µM; NIH 3T3 STAT1-luciferase reporter, IFN-gamma, luminescence; actives 0.35% (n = 200,000);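 active = inhibition above a set limit, the mean inhibition across all tested compounds plus 3 SD, cut at about 34% in these data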
NF-kB neuron act = activators of NF-kB expression in neurons, primary screen, cell-based, HTS; human neuronal cells, NF-kB reporter expression; active compounds read high; fold change at 12.5 µM; actives 1.6% (n = 190,000); AID 1239, 2008; in the data active = fold change above about 3.3
Hits are given with their value; i = inactive; nt = no result given.

SMILES	STAT1 activator	STAT3 activator	APP 5'UTR act	STAT3 inh	STAT1 inh	NF-kB neuron act
COC(=O)c1ccccc1S(=O)(=O)Nc1ccc(OC)nc1	i	i	i	i	i	i
COc1ccccc1S(=O)(=O)CC(O)COc1ccc(F)cc1Cl (stereo unspecified)	i	i	i	i	i	i
Oc1ccccc1CNc1ccc(Br)cn1	i	i	i	i	i	5.4
COc1ccc2nc(/N=C(\N)NC(=O)N3c4ccccc4Sc4ccccc43)nc(C)c2c1	i	i	i	i	i	i
CCn1c(O)c(/C=C2\C=Nc3ccccc32)sc1=Nc1ccccc1	i	i	i	i	i	i
Cc1cc(/C=N\NC(=O)c2cccs2)c(C)n1-c1ccc2ncccc2c1	130	i	i	i	i	i
Cc1nn(-c2ccccc2)c(Cl)c1/C=N/NC(=O)c1ccc(NS(=O)(=O)c2cccs2)cc1	137	i	i	i	i	i
COc1cc(-c2csc(N3CCOCC3)n2)cc(OC)c1OC	i	i	i	i	i	i
O=C(CSC1=Nc2ccccc2C2=NC(CC(=O)N3CCN(c4ccccc4)CC3)C(=O)N12)NCC1CCCO1 (stereo unspecified)	i	i	i	i	i	i
CCc1ccc2c(c1)C(c1ccc([N+](=O)[O-])cc1)=NNC(c1ccc(C)cc1)=N2	i	i	i	i	i	i
CCOC(=O)Cn1cncc1-c1ccc([N+](=O)[O-])cc1	130	i	i	i	i	i
O=C(N/N=C1\CCc2ccccc21)c1ccccc1Cl	131.2	i	i	i	i	i
CCCC(=O)N1CCN(c2ccc(NC(=O)c3ccc([N+](=O)[O-])o3)cc2)CC1	148.4	i	i	i	i	nt
Cc1cccc(-n2ncc3c(N(CCO)CCO)ncnc32)c1	130	i	i	i	i	i
Cc1csc(Nc2ccccc2)n1	i	i	i	i	i	i
CCOC(=O)c1cnc(Nc2nc3ccccc3o2)nc1CSC(=S)N(CC)CC	i	i	i	i	i	23.9
O=C/C(=C\Nc1ccc(Br)cc1)c1nc2ccccc2o1	i	i	i	i	i	i
CC(C)c1ccc(/C=C/C(=O)Nc2nncs2)cc1	145	i	i	i	i	7
O=C(O)/C=C\C(=O)Nc1ccccc1C#Cc1ccccc1	139.6	i	i	i	i	6.76
COc1ccc(C(=O)N2CC(=O)N(CCc3ccccc3)C(=O)C2)cc1OC	i	143.7	i	i	i	i
CC1(C)CC2CC(C)(CN2S(=O)(=O)c2ccc(C(=O)Nc3ccc(S(=O)(=O)N4CCOCC4)cc3)cc2)C1 (stereo unspecified)	i	i	i	i	i	i
COc1ccc(C2C(C(=O)c3ccco3)=C(O)C(=O)N2c2nnc(C)s2)cc1 (stereo unspecified)	i	i	i	i	i	i
CCOc1ccc2oc(C(=O)OCC(=O)NC3CC3)c(C)c2c1	i	i	i	i	i	i
O=C(Oc1ccc(-c2nnco2)cc1)N(c1ccccc1)c1ccccc1	i	i	i	i	i	i
CCOc1ccc2nc(C)cc(Nc3cccc([N+](=O)[O-])c3)c2c1	i	i	i	i	i	i
SMILES	STAT1 activator	STAT3 activator	APP 5'UTR act	STAT3 inh	STAT1 inh	NF-kB neuron act
Fc1ccc(NC(=S)NNc2ncc(C(F)(F)F)cc2Cl)c(F)c1	i	i	i	61.7	58.6	i
COc1cc(/C=N/N=C(\N)c2nonc2N)ccc1O	130	i	i	i	i	i
Cc1ccc(NC(=O)c2c(O)c3ccccc3n(C)c2=O)nc1	i	134.8	i	i	i	i
COc1ccc(NS(=O)(=O)c2cc(N/C(=N\S(=O)(=O)c3ccccc3)c3ccc(F)cc3)ccc2Cl)cc1	i	i	i	i	i	i
Oc1oc(-c2ccccc2)nc1/C=N/c1nccs1	i	i	i	i	i	i
NS(=O)(=O)c1ccc(CNC(=O)c2csc3c2CCCC3)cc1	i	i	i	i	i	i
COc1ccc(NC(=O)c2cc(-c3ccco3)on2)cc1	149	i	i	i	i	i
Cc1cc2nc(-c3ccc(SCC(=O)N4CCc5ccccc54)nc3)[nH]c2cc1C	139	138	i	i	i	i
O=[N+]([O-])c1cccc(-c2nc(-c3ccncc3)no2)c1	i	i	i	i	i	i
Cn1nnc2cc(C(=O)Nc3ccccc3)ccc21	130	i	i	i	i	i
Cc1cc(Br)ccc1OCCCCN1CCC(C)CC1	i	i	i	i	i	i
